Test results as given in the M2OR odorant receptor database.

Key:
Conditions in all cases: stereoisomer not certain
[1] = biological target: OR2M5 (Homo sapiens) (UniProt A3KFT3)
Outline: (§1)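 Each entry records the cell line, G-protein, co-transfected protein and tags used. Methods varied with the source, often transient luciferase assays in mammalian cell lines. A receptor–molecule pair is called responsive (active) if the original authors judged its signal statistically different from baseline and non-responsive (inactive) otherwise.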

[2] = test system: OR2M5 D11G
Outline: as §1

[3] = biological target: OR2S2 (Homo sapiens) (UniProt Q9NQN1)
Outline: as §1

[4] = biological target: OR2T1 (Homo sapiens) (UniProt O43869)
Outline: as §1

[5] = biological target: OR2T11 (Homo sapiens) (UniProt Q8NH01)
Outline: as §1

[6] = biological target: OR2T12 (Homo sapiens) (UniProt Q8NG77)
Outline: as §1

Measured: odorant receptor agonist call

Sequence of OR2T11 (Homo sapiens) (Q8NH01 whole entry): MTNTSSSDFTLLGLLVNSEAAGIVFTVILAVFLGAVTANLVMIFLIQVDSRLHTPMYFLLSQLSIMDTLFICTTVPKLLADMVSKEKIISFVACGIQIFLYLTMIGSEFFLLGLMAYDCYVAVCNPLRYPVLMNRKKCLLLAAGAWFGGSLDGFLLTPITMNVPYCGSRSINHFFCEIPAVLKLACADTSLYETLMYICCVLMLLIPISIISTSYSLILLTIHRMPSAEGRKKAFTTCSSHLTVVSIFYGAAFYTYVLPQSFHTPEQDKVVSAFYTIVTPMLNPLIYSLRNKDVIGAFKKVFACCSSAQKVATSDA
Sequence of OR2S2 (Homo sapiens) (Q9NQN1 whole entry): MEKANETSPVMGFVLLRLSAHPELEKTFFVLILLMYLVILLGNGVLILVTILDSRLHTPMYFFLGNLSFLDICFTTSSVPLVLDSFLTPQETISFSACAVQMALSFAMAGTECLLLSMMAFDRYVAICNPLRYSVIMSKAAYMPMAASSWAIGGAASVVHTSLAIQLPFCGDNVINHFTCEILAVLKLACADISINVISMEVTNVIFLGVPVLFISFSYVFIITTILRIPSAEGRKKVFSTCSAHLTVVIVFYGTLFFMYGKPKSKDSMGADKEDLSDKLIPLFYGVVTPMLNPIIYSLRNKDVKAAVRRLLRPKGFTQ
Sequence of OR2T12 (Homo sapiens) (Q8NG77 whole entry): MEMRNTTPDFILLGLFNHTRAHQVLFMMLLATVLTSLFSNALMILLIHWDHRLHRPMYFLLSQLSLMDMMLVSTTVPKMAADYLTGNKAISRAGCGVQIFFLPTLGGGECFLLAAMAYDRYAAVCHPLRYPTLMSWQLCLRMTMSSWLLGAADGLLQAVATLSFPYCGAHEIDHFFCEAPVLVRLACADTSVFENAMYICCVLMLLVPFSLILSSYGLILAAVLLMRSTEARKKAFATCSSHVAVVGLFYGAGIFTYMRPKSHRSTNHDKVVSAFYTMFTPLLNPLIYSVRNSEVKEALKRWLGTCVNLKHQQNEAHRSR
Sequence of OR2M5 (Homo sapiens) (A3KFT3 whole entry): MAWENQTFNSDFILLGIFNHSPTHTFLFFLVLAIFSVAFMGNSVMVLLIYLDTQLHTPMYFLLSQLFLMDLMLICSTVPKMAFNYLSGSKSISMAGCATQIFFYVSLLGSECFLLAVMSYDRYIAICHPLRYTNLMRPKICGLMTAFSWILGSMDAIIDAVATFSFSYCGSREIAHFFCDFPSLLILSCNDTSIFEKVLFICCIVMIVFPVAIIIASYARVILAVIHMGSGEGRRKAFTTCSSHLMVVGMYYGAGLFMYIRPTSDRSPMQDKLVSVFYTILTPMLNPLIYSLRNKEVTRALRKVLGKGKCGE
Sequence of OR2T1 (Homo sapiens) (O43869 whole entry): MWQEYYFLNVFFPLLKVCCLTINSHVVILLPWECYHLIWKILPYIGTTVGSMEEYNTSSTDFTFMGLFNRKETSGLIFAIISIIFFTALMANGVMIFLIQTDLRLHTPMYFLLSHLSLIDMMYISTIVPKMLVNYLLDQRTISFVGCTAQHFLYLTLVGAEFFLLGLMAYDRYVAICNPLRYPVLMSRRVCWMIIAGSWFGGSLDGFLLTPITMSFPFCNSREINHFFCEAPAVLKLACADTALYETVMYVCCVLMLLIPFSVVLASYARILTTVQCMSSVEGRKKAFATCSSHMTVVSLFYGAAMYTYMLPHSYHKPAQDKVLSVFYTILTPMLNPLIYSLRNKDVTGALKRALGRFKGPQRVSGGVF
Sequence of OR2M5 D11G (as listed by the source, stated change not applied): as the sequence (A3KFT3 whole entry) above, with D11G counted along it

C=CCOC(=O)Cc1ccccc1
inactive: [1] | [2] | [3] | [4] | [5] | [6]

Cc1c([N+](=O)[O-])c(C)c([N+](=O)[O-])c(C(C)(C)C)c1[N+](=O)[O-]
inactive: [1] | [3] | [4] | [5] | [6]
